# Key:
# B16 [1] = test: MST of treated animal over control when administered at a dose of 5 mg/kg intraperitoneally on Q01Dx01 treatment schedule in B16 melanocarcinoma cell lines; type: functional, Mus musculus; conditions: route intraperitoneal
# Outline: (§1)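 B16 melanocarcinoma: C57Bl/6 mice implanted sc with cell suspension on day 0; single ip dose in 0.15 M NaCl saline given on day 1. Median survival time was recorded in days, with toxicity taken as survivors on day 5. T/C% = treated MST/control MST × 100; >125% is considered significant.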
# B16 [2] = test: Number of survivors of B16 melanocarcinoma cell line on day 5/ number of treated mice at a dose of 1 ip injection of 10 mg/kg on Q01Dx01 treatment schedule; 10/10; type: functional, Mus musculus; conditions: route intraperitoneal
# B16 [3] = test: Number of survivors of B16 melanocarcinoma cell line on day 5/ number of treated mice at a dose of 1 ip injection of 5 mg/kg on Q01Dx01 treatment schedule; 09/10; type: functional, Mus musculus; conditions: route intraperitoneal
# B16 [4] = test: Median survival time of […] melanocarcinoma cell line after a dose of 5 mg/kg administered intraperitoneally on Q01Dx01 treatment schedule; type: functional, Mus musculus; conditions: route intraperitoneal; outline: as §1
# L1210 [5] = test: MST of treated animal over control when administered at a dose of 5 mg/kg intraperitoneally on Q01Dx05 treatment schedule in L1210 cell lines; type: functional, Mus musculus; conditions: route intraperitoneal
# Outline: (§2)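 L1210 leukaemia: DBA/2 mice inoculated ip with 10^5 cells on day 0, with ip drug in 0.15 M NaCl saline on the stated schedule. The read-out was median survival time in days, with toxicity taken as survivors on day 5. T/C% = treated MST/control MST × 100; >125% is considered significant.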
# L1210 [6] = test: MST of treated animal over control when administered at a dose of 5 mg/kg intraperitoneally on Q01Dx09 treatment schedule in L1210 cell lines; type: functional, Mus musculus; conditions: route intraperitoneal; outline: as §2
# L1210 [7] = test: Median survival time of L1210 cell line after a dose of 20 mg/kg administered intraperitoneally on Q01Dx01 treatment schedule; type: functional, Mus musculus; conditions: route intraperitoneal; outline: as §2
# L1210 [8] = test: Median survival time of L1210 cell line after a dose of 5 mg/kg administered intraperitoneally on Q01Dx05 treatment schedule; type: functional, Mus musculus; conditions: route intraperitoneal; outline: as §2
# L1210 [9] = test: Number of survivors of L1210 cell line on day 5/ number of treated mice at a dose of 9ip injection of 2.5 mg/kg on Q01Dx09 treatment schedule; 10/10; type: functional, Mus musculus
# L1210 [10] = test: MST of treated animal over control when administered at a dose of 15 mg/kg intraperitoneally on Q01Dx02 treatment schedule in L1210 cell lines; type: functional, Mus musculus; conditions: route intraperitoneal; outline: as §2
# L1210 [11] = test: MST of treated animal over control when administered at a dose of 2.5 mg/kg intraperitoneally on Q01Dx09 treatment schedule in L1210 cell lines; type: functional, Mus musculus; conditions: route intraperitoneal; outline: as §2
# L1210 [12] = test: MST of treated animal over control when administered at a dose of 20 mg/kg intraperitoneally on Q01Dx01 treatment schedule in L1210 cell lines; type: functional, Mus musculus; conditions: route intraperitoneal; outline: as §2
# L1210 [13] = test: Median survival time of L1210 cell line after a dose of 10 mg/kg administered intraperitoneally on Q01Dx01 treatment schedule; type: functional, Mus musculus; conditions: route intraperitoneal; outline: as §2
# L1210 [14] = test: Number of survivors of L1210 cell line on day 5/ number of treated mice at a dose of 1 i.p. injection of 20 mg/kg on Q01Dx01 treatment schedule; 10/10; type: functional, Mus musculus; conditions: route intraperitoneal
# P388 [15] = test: Number of survivors of P388 lymphocytic leukemia cell line on day 5/ number of treated mice at a dose of 7po injection of 10 mg/kg on Q01Dx07 treatment schedule; 10/10; type: functional, Mus musculus
# P388 [16] = test: MST of treated animal over control when administered at a dose of 10 mg/kg perorally on Q01Dx07 treatment schedule; type: functional, Mus musculus; conditions: route oral
# Outline: (§3)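 P388 leukaemia: DBA/2 mice inoculated with 10^6 cells on day 0; treatment began day 1 at the stated route and schedule. Drug was dissolved in 0.15 M NaCl saline. The read-out was median survival time (MST, days), with toxicity taken as survivors on day 5. T/C% = treated MST/control MST × 100; ≥125% is considered significant.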
# P388 [17] = test: MST of treated animal over control when administered at a dose of 2.5 mg/kg intravenously on Q01Dx01 treatment schedule; type: functional, Mus musculus; conditions: route intravenous; outline: as §3
# P388 [18] = test: MST of treated animal over control when administered at a dose of 20 mg/kg perorally on Q01Dx07 treatment schedule; type: functional, Mus musculus; conditions: route oral; outline: as §3
# P388 [19] = test: Number of survivors of P388 lymphocytic leukemia cell line on day 5/ number of treated mice at a dose of 1 i.p. injection of 20 mg/kg on Q01Dx01 treatment schedule; 10/10; type: functional, Mus musculus; conditions: route intraperitoneal
# P388 [20] = test: Number of survivors of P388 lymphocytic leukemia cell line on day 5/ number of treated mice at a dose of 1 i.v. injection of 15 mg/kg on Q01Dx01 treatment schedule; 5/10; type: functional, Mus musculus; conditions: route intravenous
# P388 [21] = test: Number of survivors of P388 lymphocytic leukemia cell line on day 5/ number of treated mice at a dose of 1 i.v. injection of 2.5 mg/kg on Q01Dx01 treatment schedule; 9/10; type: functional, Mus musculus; conditions: route intravenous
# P388 [22] = test: Number of survivors of P388 lymphocytic leukemia cell line on day 5/ number of treated mice at a dose of 7po injection of 20 mg/kg on Q01Dx07 treatment schedule; 10/10; type: functional, Mus musculus
# P388 [23] = test: Median survival time of P388 lymphocytic leukemia cell line after a dose of 5 mg/kg administered intraperitoneally on Q01Dx05 treatment schedule; type: functional, Mus musculus; conditions: route intraperitoneal; outline: as §3
# P388 [24] = test: Median survival time of P388 lymphocytic leukemia cell line after a dose of 5 mg/kg administered intraperitoneally on Q01Dx09 treatment schedule; type: functional, Mus musculus; conditions: route intraperitoneal; outline: as §3
# P388 [25] = test: Median survival time of P388 lymphocytic leukemia cell line after a dose of 15 mg/kg administered intravenously on Q01Dx01 treatment schedule; type: functional, Mus musculus; conditions: route intravenous; outline: as §3
# P388 [26] = test: Median survival time of P388 lymphocytic leukemia cell line after a dose of 5 mg/kg administered intravenously on Q01Dx01 treatment schedule; type: functional, Mus musculus; conditions: route intravenous; outline: as §3
# Sarcoma-180 [27] = test: Median survival time of sarcoma 180 cell line after a dose of 20 mg/kg administered intraperitoneally on Q01Dx01 treatment schedule; type: functional, Mus musculus; conditions: route intraperitoneal
# Outline: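 Sarcoma 180 was inoculated ip in Swiss mice (10^6 cells, day 0), and drug was given ip in 0.15 M NaCl saline. Median survival time was recorded in days; antitumor activity was expressed as treated MST over control MST ×100, significant above 125%.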
# Salmonella typhimurium [28] = test: Mutagenesis test was performed at 10 uM concentration in Salmonella Typhimurium TA 100; type: functional, Salmonella enterica subsp. enterica serovar Typhimurium
# Outline: (§4)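 Salmonella typhimurium his auxotrophs TA98 and TA100 were tested by liquid suspension without metabolic activation. Overnight Oxoid nutrient broth cultures were subcultured, grown 2 h, then exposed to drug for 5 h. Cells were washed, resuspended to A650 2.50, and plated in top agar (0.6% agar, 0.6% NaCl). His+ revertants per plate were counted after 48 h at 37 °C; values are means of three assays.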
# Salmonella typhimurium [29] = test: Mutagenesis test was performed at 4 uM concentration in Salmonella Typhimurium TA 100; type: functional, Salmonella enterica subsp. enterica serovar Typhimurium; outline: as §4
# Sarcoma-180 [30] = test: Number of survivors of sarcoma 180 cell line on day 5/ number of treated mice at a dose of 1 ip injection of 10 mg/kg on Q01Dx01 treatment schedule; 10/10; type: functional, Mus musculus; conditions: route intraperitoneal
compound,measurement,setting,value
O=C1C(N2CC2)=C(N2CC2)C(=O)c2ncncc21,T/C,B16 [1],126%
same,Toxicity Survivors,B16 [2],10
same,Toxicity Survivors,B16 [3],9
same,MST,B16 [4],15.7 days
same,T/C,L1210 [5],108%
same,T/C,L1210 [6],109%
same,MST,L1210 [7],9.4 days
same,MST,L1210 [8],9.1 days
same,Toxicity Survivors,L1210 [9],10
same,T/C,L1210 [10],104%
same,T/C,L1210 [11],109%
same,T/C,L1210 [12],115%
same,MST,L1210 [13],9.4 days
same,Toxicity Survivors,L1210 [14],10
same,Toxicity Survivors,P388 [15],10
same,T/C,P388 [16],100%
same,T/C,P388 [17],103%
same,T/C,P388 [18],105%
same,Toxicity Survivors,P388 [19],10
same,Toxicity Survivors,P388 [20],5
same,Toxicity Survivors,P388 [21],9
same,Toxicity Survivors,P388 [22],10
same,MST,P388 [23],10.4 days
same,MST,P388 [24],10.4 days
same,MST,P388 [25],10.4 days
same,MST,P388 [26],10.4 days
same,MST,Sarcoma-180 [27],19 days
same,Revertants/plate,Salmonella typhimurium [28],97
same,Revertants/plate,Salmonella typhimurium [29],87
same,Toxicity Survivors,Sarcoma-180 [30],10

# Source: ChEMBL document CHEMBL1122504, “Heterocyclic Quinones. 4. A new highly cytotoxic drug: 6,7-bis(1-aziridinyl)-5,8-quinazolinedione” (1983)
